The source of these data is ChEMBL document CHEMBL2429796, “Discovery and synthesis of novel benzofurazan derivatives as inhibitors of influenza A virus” (Bioorg Med Chem Lett, 2013).

Activity calls are given as the source filed them. The rule behind the calls is not given here. Where only a bound is given, the exact number is not on record here.

Data set [1] concerns HEK-293T. The experiment in a line: Inhibition of influenza A virus HA-tagged polymerase acidic protien transfected in HEK293T cells after 24 hrs by ELISA. In kind it is cell-based.
Data set [2] deals with MDCK. The experiment in a line: Cytotoxicity against MDCK cells. In kind it is cell-based, Canis lupus familiaris. Conditions: dog.
The test system of data set [3] is Influenza A virus. The experiment in a line: Antiviral activity against Influenza A virus A/WSN/33(H1N1) infected in MDCK cells after 48 hrs by plaque reduction assay. In kind it is functional, organism-based, A/WSN/1933(H1N1). The gist of the method:
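Plaque-reduction assay in MDCK cells infected with influenza A/WSN/33 (H1N1). IC50 was determined only for compounds positive in an ELISA prescreen for binding to the polymerase PA subunit.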

Setting [4] is: Influenza A virus, A/WSN/1933(H1N1), MDCK, 48 h, read-out: IC50.

For orientation: IC50 means the concentration that inhibits the measured activity by half. With `O=[N+]([O-])c1cccc(CSc2ccc([N+](=O)[O-])c3nonc23)c1`, the inhibition result in data set [1] was “Active”. In data set [2], this molecule gave a Cytotoxic concentration of 20 µM. Further, in data set [3] (setting [4]), the IC50 was 1 µM.
For `O=Cc1ccc(Oc2ccc([N+](=O)[O-])c3nonc23)cc1` the same measures were “Active”, greater than 40 µM and 20 µM.
Regarding `O=[N+]([O-])c1ccc(SCc2ccc(Cl)cc2)c2nonc12`, the inhibition result in data set [1] was “Active”. For the same molecule, in data set [3] (mdck), the IC50 entry was “Not Active”.
For `COc1ccc(CSc2ccc(Cl)c3nonc23)cc1` the same measures were “Active” and “Not Active”.
In the same order, the values of `O=[N+]([O-])c1ccc(Nc2ccc(O)cc2)c2nonc12` are “Active” and “Not Active”.
For `O=[N+]([O-])c1ccc(Sc2ccc(F)cc2)c2nonc12`, the inhibition result in data set [1] was “Active”. Besides, the Cytotoxic concentration in data set [2] amounted to 40 µM. In data set [3] (setting [4]), the IC50 was 5 µM.
For `Nc1cccc(Sc2ccc([N+](=O)[O-])c3nonc23)c1` the same measures were “Active”, 40 µM and 10 µM.
Take `O=[N+]([O-])c1ccc(Sc2ccc([N+](=O)[O-])c3nonc23)cc1`: in data set [1], the inhibition entry was “Active”. In data set [2], this molecule registered a Cytotoxic concentration of 40 µM. Besides, the IC50 in data set [3] (setting [4]) amounted to 10 µM.
For `O=[N+]([O-])c1ccc(SCc2ccc(Br)cc2)c2nonc12` the same measures were “Active”, greater than 10 µM and no less than 5 µM.
As for `O=[N+]([O-])c1ccc(SCc2ccc(F)cc2)c2nonc12`, the inhibition result in data set [1] was “Active”. Moreover, the Cytotoxic concentration in data set [2] came to 20 µM. The half-maximal inhibitory concentration (IC50) entry in data set [3] (mdck) was “Not Active”.
As to `O=[N+]([O-])c1ccc(Nc2ccccc2O)c2nonc12`, in data set [1], the inhibition result is “Active”. In data set [3] (mdck), the IC50 entry is “Not Active”.
In the same order, the values of `CNc1ccc(SCc2ccc(OC)cc2)c2nonc12` are “Active” and “Not Active”.
For `COc1ccc(CSc2ccc(NCc3ccccc3)c3nonc23)cc1` the same measures were “Active” and “Not Active”.
For `O=[N+]([O-])c1ccc(SCc2ccccc2)c2nonc12`, the inhibition result in data set [1] was “Active”. Also, in data set [2], the Activity came out at 20 µM. Also, the IC50 entry in data set [3] (mdck) is reported as “Not Active”.
On to `O=[N+]([O-])c1ccc(Sc2ccccc2Br)c2nonc12`, for which, in data set [1], the inhibition entry is “Active”. In addition, the Cytotoxic concentration in data set [2] turned out to be 40 µM. In data set [3] (setting [4]), the IC50 is greater than 10 µM.
For `COc1ccc(Oc2ccc([N+](=O)[O-])c3nonc23)cc1` the same measures were “Active”, 60 µM and 30 µM.
For `O=[N+]([O-])c1ccc(Sc2ccc(Cl)cc2)c2nonc12` the same measures were “Active”, 40 µM and 10 µM.
Regarding `COc1cccc(Oc2ccc([N+](=O)[O-])c3nonc23)c1`, the inhibition result in data set [1] is “Active”. Besides, the IC50 entry in data set [3] (mdck) was “Not Active”.
`O=[N+]([O-])c1ccc(Oc2ccc(CCO)cc2)c2nonc12`: the inhibition result in data set [1] is “Active”. In data set [2], this molecule came in with a Cytotoxic concentration of 20 µM. Besides, the IC50 in data set [3] (setting [4]) was found to be 10 µM.
Regarding `O=[N+]([O-])c1ccc(Nc2ccccc2S)c2nonc12`, in data set [1], the inhibition result was “Active”. In data set [2], the Cytotoxic concentration is greater than 80 µM. Further, the IC50 in data set [3] (setting [4]) came out at 20 µM.
For `O=[N+]([O-])c1ccc(Oc2cccc(Br)c2)c2nonc12`, in data set [1], the inhibition entry was “Active”. The Cytotoxic concentration in data set [2] is greater than 40 µM. In addition, the IC50 in data set [3] (setting [4]) turned out to be 20 µM.
For `O=[N+]([O-])c1ccc(Sc2ccccc2)c2nonc12`, in data set [1], the inhibition entry is “Active”. Moreover, the Activity in data set [2] turned out to be 20 µM. Moreover, the IC50 entry in data set [3] (mdck) is “Not Active”.
In the case of `O=[N+]([O-])c1ccc(Sc2ccc(Br)cc2)c2nonc12`, the inhibition result in data set [1] is “Active”. Moreover, the Cytotoxic concentration in data set [2] turned out to be 40 µM. Moreover, the half-inhibitory concentration (IC50) in data set [3] (setting [4]) worked out at 10 µM.
`O=[N+]([O-])c1ccc(OCc2ccccc2)c2nonc12`: the inhibition result in data set [1] was “Active”. Moreover, in data set [3] (mdck), the IC50 entry was “Not Active”.
In the case of `N#Cc1ccc(Oc2ccc([N+](=O)[O-])c3nonc23)cc1`, the inhibition result in data set [1] was “Active”. Further, the IC50 entry in data set [3] (mdck) is recorded as “Not Active”.
Turning to `COc1ccc(Sc2ccc([N+](=O)[O-])c3nonc23)cc1`, in data set [1], the inhibition result was “Active”. For the same molecule, the Cytotoxic concentration in data set [2] was found to be 40 µM. Further, in data set [3] (mdck), the IC50 entry is reported as “Not Active”.
